According to ChEMBL document CHEMBL3091272, “Caesalminaxins A-L, cassane diterpenoids from the seeds of Caesalpinia minax” (J Nat Prod, 2013):

Legend:
Assay type in all cases: functional, cell-based
HepG2 = assay: Cytotoxicity against human HepG2 cells after 24 to 72 hrs by MTT assay
Summary of the method: (§1)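 Cells seeded at 5 × 10^4 cells/mL and held 24 h at 37 °C before the test compound was added as a DMSO solution at a range of concentrations. MTT staining was done after 24, 48 and 72 h. Absorbance was read at 490 nm against a negative control. IC50 was the concentration giving 50% cell death, taken from a plot of concentration versus % viability. Camptothecin served as positive control.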

K562 = assay: Cytotoxicity against human K562 cells after 24 to 72 hrs by MTT assay; summary of the method: as §1
HeLa = assay: Cytotoxicity against human HeLa cells after 24 to 72 hrs by MTT assay; summary of the method: as §1
DU-145 = assay: Cytotoxicity against human DU145 cells after 24 to 72 hrs by MTT assay; summary of the method: as §1

With `CO[C@H]1C=C2[C@@](OC)(C[C@H]3[C@@H]([C@@H](OC(C)=O)[C@H](OC(C)=O)[C@@]4(O)C(C)(C)CC[C@H](OC(C)=O)[C@]34C)[C@]2(C)O)O1` the IC50 (HepG2) was 11.5 µM, the IC50 (K562) was 9.2 µM and the IC50 (HeLa) was greater than 50 µM. The IC50 (DU-145) was greater than 50 µM.

For `CCO[C@]1(C)[C@@H]2[C@@H](OC(C)=O)[C@H](OC(C)=O)[C@@]3(O)C(C)(C)CC[C@H](OC(C)=O)[C@]3(C)[C@H]2C[C@]12C(=O)O[C@@H]1O[C@@H]12`, the IC50 (HepG2) was greater than 50 µM, the IC50 (K562) was 9.9 µM and the IC50 (HeLa) was 12.1 µM. The IC50 (DU-145) was 17.1 µM.

`CC(=O)O[C@H]1[C@@H]2OC(=O)[C@@H]3c4ccoc4C[C@@H]([C@@H]23)[C@@]2(C)[C@@H](O)CCC(C)(C)[C@]12O` was tested, and the IC50 (HepG2) was 8 µM, the IC50 (K562) was greater than 50 µM and the IC50 (HeLa) was greater than 50 µM. The IC50 (DU-145) was 12 µM.

Work on `CC[C@@]1(O)C(=O)OCc2c1cc1n(c2=O)Cc2cc3ccccc3nc2-1` [CAMPTOTHECIN] yielded an IC50 (HepG2) of 0.6 µM, an IC50 (K562) of 0.4 µM and an IC50 (HeLa) of 0.5 µM. It also gave an IC50 (DU-145) of 0.8 µM.
